The values that follow come from ChEMBL document CHEMBL1138319, “Synthesis and pharmacological evaluation of fluorescent and photoactivatable analogues of antiplasmodial naphthylisoquinolines” (J Med Chem, 2007).

One experiment has as its system Plasmodium falciparum. Nature of the experiment: Antiplasmodial activity against Plasmodium falciparum in human red blood cells after 4 hrs. It counts as functional, organism-based.
The next experiment relates to L6. Nature of the experiment: Cytotoxicity against rat L6 cells. It is filed as cell-based. An outline of the steps: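 L-6 rat skeletal myoblast cell line; cytotoxicity values reported in µM.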
In experiment [1] the target is T1, Falcipain 2 (Plasmodium falciparum) (UniProt Q9N6S8).
T1 sequence (whole entry): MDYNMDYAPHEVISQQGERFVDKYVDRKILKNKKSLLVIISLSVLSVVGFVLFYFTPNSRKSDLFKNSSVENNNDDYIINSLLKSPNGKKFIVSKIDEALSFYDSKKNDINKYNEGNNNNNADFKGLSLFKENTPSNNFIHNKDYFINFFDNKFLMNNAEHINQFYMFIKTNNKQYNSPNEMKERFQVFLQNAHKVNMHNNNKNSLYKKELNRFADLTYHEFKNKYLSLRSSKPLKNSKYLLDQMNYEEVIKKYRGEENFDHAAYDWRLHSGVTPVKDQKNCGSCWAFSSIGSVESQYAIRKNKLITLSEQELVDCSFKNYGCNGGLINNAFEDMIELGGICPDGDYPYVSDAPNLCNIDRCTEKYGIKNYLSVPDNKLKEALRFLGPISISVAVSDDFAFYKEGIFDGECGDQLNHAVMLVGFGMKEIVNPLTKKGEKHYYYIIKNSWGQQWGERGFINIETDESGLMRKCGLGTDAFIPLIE
Nature of the experiment: Inhibition of Plasmodium falciparum recombinant cysteine protease falcipain-2.

Molecules are shown by their SMILES. Activity calls are given as the source filed them. The calls are words filed in the database; no cut-off is given here.

As for `COc1cccc2c(-c3cc(CNCCCCCCNS(=O)(=O)c4cccc5c(N(C)C)cccc45)c4c(c3OCc3ccccc3)[C@@H](C)N(Cc3ccccc3)[C@H](C)C4)c(C)cc(OC)c12`, the IC50 (in general, the concentration that gives 50% inhibition) amounted to 45 nM in the experiment with Plasmodium falciparum and 2500 nM in the experiment with L6.
Regarding `COc1cc([C@@H]2c3cc4c(cc3[C@H](O)[C@H]3COC(=O)[C@H]23)OCO4)cc(OC)c1OC` [PODOFILOX], in the experiment on L6, the IC50 was determined as 7 nM.
Consider `COc1cccc2c(-c3cc(CCCOC(=O)N([C@@H](Cc4ccc(OCc5ccc(C(=O)c6ccccc6)cc5)cc4)C(=O)O)S(=O)(=O)c4cccc5c(N(C)C)cccc45)c4c(c3O)[C@@H](C)N[C@H](C)C4)c(C)cc(OC)c12`, for which the IC50 turned out to be 960 nM in the experiment with Plasmodium falciparum and 69500 nM in the experiment with L6.
`COc1cccc2c(-c3ccc4c(c3O)[C@@H](C)N[C@H](C)C4)c(C)cc(OC)c12` [DIONCOPHYLLINE A]: the values for the IC50 in the experiment on Plasmodium falciparum and with L6 were 381 nM and 29100 nM, respectively. Further, the outcome in experiment [1] was inactive.
In the case of `COC(=O)/C=C/c1cc(-c2c(C)cc(OC)c3c(OC)cccc23)c(OCc2ccccc2)c2c1C[C@@H](C)N(Cc1ccccc1)[C@@H]2C`, the results for the IC50 in the experiment with Plasmodium falciparum and in the experiment with L6 were 190 nM and over 140000 nM, respectively.
In the same order, the values of `COc1cccc2c(-c3cc(CCCO)c4c(c3O)[C@@H](C)N[C@H](C)C4)c(C)cc(OC)c12` are 2420 nM and 99000 nM.
In the same order, the values of `COc1cccc2c(-c3cc(CNCCCCCCNS(=O)(=O)c4cccc5c(N(C)C)cccc45)c4c(c3O)[C@@H](C)N[C@H](C)C4)c(C)cc(OC)c12` are 602 nM and 16500 nM.
